# Measurements: PMC6139073 (Cancer research, 2018)
# Key:
# [1] = in vivo; cited from earlier work
# [2] = in vivo; cited from earlier work; remark: listed apart in the source
# [3] = Plasma pharmacokinetics in patients; type: in vivo, human
# p-ERK = p-ERK immunohistochemistry; type: in vivo, human; settings: run-in and concurrent arms combined; H-score over 50 positive
# Summary of the method: (§1)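 Tumour biopsies from the expansion cohort (20 patients with metastatic irinotecan- and oxaliplatin-refractory CRC on MEK inhibitor plus Wnt-modulator combination); two core biopsies per patient, taken pre- and post-treatment. IHC with hematoxylin counterstain; brown membrane/cytoplasmic staining was scored positive. H-score (0–300) was derived from the proportion and intensity of stained tumour cells in the predominant compartment. Values over 50 were positive, and results were summarised descriptively.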
# [4] = single agent; cited from earlier work
# FZD1/2 = FZD1/2 immunohistochemistry; type: in vivo, human; settings: run-in and concurrent arms combined; H-score over 50 positive
# Summary of the method: as §1
# [5] = tested on: advanced BRAF V600E or V600K mutated melanoma; settings: single agent, cited from earlier work
difference in pharmacokinetics of selumetinib given alone versus with CsA ([3]; day -7 vs C1D1),"Cmax ([3]; human, plasma, oral) [ng/mL]","Cmax ([3]; human, plasma, oral, 75 mg) [ng/mL]","half-life ([3]; human, plasma, oral, 75 mg) [h]",SMILES,"Visual changes, patients [1] [%]",dose limiting toxicity [1],mean half-life (t½) [2] [h],patients positive for p-ERK post-treatment (p-ERK),Recommended Phase II Dose (RP2D) [4] [mg BID],patients positive for FZD1/2 post-treatment (FZD1/2),"median progression-free survival ([5]; vs 1.5 in comparator, p < 0.001) [mos]",6-month survival rate ([5]; vs 67% in comparator) [%]
no substantial difference,1250,1550,6.4,Cn1cnc2c(F)c(Nc3ccc(Br)cc3Cl)c(C(=O)NOCCO)cc21 [selumetinib],12,grade 3 acneiform rash and pleural effusion,5 to 8,14 out of 15,100,11 out of 15,,
,,,,CC(=O)Nc1cccc(-n2c(=O)n(C3CC3)c(=O)c3c(Nc4ccc(I)cc4F)n(C)c(=O)c(C)c32)c1 [trametinib],,,,,,,4.8,81
